ChEMBL document CHEMBL2062428, “Cyclooxygenase-1-selective inhibitors based on the (E)-2'-des-methyl-sulindac sulfide scaffold” (J Med Chem, 2012)
The source made the active and inactive calls. The rule behind the calls is not given here.

What was measured:
[1] = molecular target: T1, Prostaglandin G/H synthase 2 (Mus musculus) (UniProt Q05769); experiment: Inhibition of mouse COX-2 using [14C] arachidonic acid as substrate at 4 uM preincubated for 17 mins before substrate addition measured after 3 mins by thin-layer chromatographic analysis
T1 sequence (whole entry): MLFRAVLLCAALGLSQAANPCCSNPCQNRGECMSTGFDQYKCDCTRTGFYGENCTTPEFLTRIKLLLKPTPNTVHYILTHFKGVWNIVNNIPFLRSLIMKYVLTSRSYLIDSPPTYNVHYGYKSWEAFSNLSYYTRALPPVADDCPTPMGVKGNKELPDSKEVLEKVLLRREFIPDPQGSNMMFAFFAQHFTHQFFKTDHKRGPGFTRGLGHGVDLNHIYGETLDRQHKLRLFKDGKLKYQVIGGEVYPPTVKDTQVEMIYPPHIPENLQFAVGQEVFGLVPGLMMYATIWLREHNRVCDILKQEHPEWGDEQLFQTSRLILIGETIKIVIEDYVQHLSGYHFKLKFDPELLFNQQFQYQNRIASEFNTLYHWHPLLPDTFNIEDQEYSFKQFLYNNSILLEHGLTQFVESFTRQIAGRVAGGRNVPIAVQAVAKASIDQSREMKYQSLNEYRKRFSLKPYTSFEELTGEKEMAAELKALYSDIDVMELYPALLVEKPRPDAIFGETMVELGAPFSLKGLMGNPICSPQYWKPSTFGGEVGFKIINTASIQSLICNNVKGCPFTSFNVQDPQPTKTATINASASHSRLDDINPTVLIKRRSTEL
How it was run: (§1)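 Purified ovine COX-1 or murine COX-2 preincubated with a single 4 μM inhibitor concentration for 17 min. […] Reaction quenched; radioactive products extracted and quantified. Mean ± SEM of two experiments.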

[2] = molecular target: T2, Prostaglandin G/H synthase 1 (Ovis aries) (UniProt P05979); experiment: Inhibition of ovine COX-1 using [14C] arachidonic acid as substrate at 4 uM preincubated for 17 mins before substrate addition measured after 3 mins by thin-layer chromatographic analysis; how it was run: as §1
T2 sequence (whole entry): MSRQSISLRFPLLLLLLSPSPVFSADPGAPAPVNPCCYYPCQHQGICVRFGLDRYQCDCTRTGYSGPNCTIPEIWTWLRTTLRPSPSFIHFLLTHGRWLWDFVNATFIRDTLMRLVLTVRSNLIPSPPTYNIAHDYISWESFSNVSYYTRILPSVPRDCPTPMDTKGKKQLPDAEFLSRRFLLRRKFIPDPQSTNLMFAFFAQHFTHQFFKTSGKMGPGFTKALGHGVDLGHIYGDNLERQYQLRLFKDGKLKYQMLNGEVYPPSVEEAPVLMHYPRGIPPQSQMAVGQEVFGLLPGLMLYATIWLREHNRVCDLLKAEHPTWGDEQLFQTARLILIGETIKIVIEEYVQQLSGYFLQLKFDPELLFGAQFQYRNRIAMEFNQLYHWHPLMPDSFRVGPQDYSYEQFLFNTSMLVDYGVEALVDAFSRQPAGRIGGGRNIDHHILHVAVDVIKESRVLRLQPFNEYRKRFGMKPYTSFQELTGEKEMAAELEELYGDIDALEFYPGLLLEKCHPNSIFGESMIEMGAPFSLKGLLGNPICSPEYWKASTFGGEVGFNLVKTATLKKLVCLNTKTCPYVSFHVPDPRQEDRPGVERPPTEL

SMILES	inhibition [1]	inhibition [2] [%]
O=C(O)CC1=C/C(=C\c2ccc(-c3ccc(C(F)(F)F)cc3)cc2)c2ccc(F)cc21	15%	31
Cc1ccc(/C=C2\C=C(CC(=O)O)c3cc(F)ccc32)cc1	13%	52
CSc1ccc(/C=C2\C=C(CC(=O)NS(=O)(=O)c3ccc(C)cc3)c3cc(F)ccc32)cc1	20%	55
C#Cc1ccc(/C=C2\C=C(CC(=O)O)c3cc(F)ccc32)cc1	17%	62
CSc1ccc(/C=C2\C=C(CC(=O)OC(C)C)c3cc(F)ccc32)cc1	0%	27
CSc1ccc(/C=C2\C=C(CC(=O)NS(=O)(=O)c3ccc(C(C)C)cc3)c3cc(F)ccc32)cc1	2%	45
COc1ccc(-c2cccc(/C=C3\C=C(CC(=O)O)c4cc(F)ccc43)n2)cc1	56%	35
O=C(O)CC1=C/C(=C\c2ccc3nccnc3c2)c2ccc(F)cc21	29%	31
CSc1ccc(/C=C2\C=C(CC(=O)NS(=O)(=O)c3ccc(Cl)s3)c3cc(F)ccc32)cc1	34%	59
O=C(O)CC1=C/C(=C\c2ccc3cccnc3c2)c2ccc(F)cc21	16%	58
O=C(O)CC1=C/C(=C\c2ccc(-c3ccccc3)c(F)c2)c2ccc(F)cc21	34%	44
CSc1ccc(/C=C2\C=C(CC(=O)NS(=O)(=O)c3ccc(Br)cc3)c3cc(F)ccc32)cc1	30%	40
O=C(O)CC1=C/C(=C\c2ccc(-c3ccc(F)nc3)cc2)c2ccc(F)cc21	10%	27
O=C(O)CC1=C/C(=C\c2cccc3cccnc23)c2ccc(F)cc21	0%	51
O=C(O)CC1=C/C(=C\c2cnc(-c3ccccc3)nc2)c2ccc(F)cc21	8%	35
O=C(O)CC1=C/C(=C\c2cccc(-c3ccc(F)cc3)n2)c2ccc(F)cc21	81%	17
O=C(O)CC1=C/C(=C\c2ccc(SC(F)(F)F)cc2)c2ccc(F)cc21	35%	77
O=C(O)CC1=C/C(=C\c2cnc(C3CCCCC3)nc2)c2ccc(F)cc21	25%	45
C#CCOc1ccc(/C=C2\C=C(CC(=O)O)c3cc(F)ccc32)cc1OCC	20%	68
O=C(CC1=C/C(=C\c2ccc(-c3ccccc3)cc2)c2ccc(F)cc21)NS(=O)(=O)C(F)(F)F	15%	99
O=C(O)CC1=C/C(=C\c2ccc(-c3ccc(F)cc3)cc2)c2ccc(F)cc21	16%	33

SMILES	inhibition [1]	inhibition [2] [%]
O=C(O)CC1=C/C(=C\c2ccc(F)c3ccccc23)c2ccc(F)cc21	22%	61
Cc1nc(-c2ccccc2)ncc1/C=C1\C=C(CC(=O)O)c2cc(F)ccc21	19%	19
CCOC(=O)C(C)(C)C1=C/C(=C\c2ccc(-c3ccccc3)cc2)c2ccc(F)cc21	2%	26
CSc1ccc(/C=C2\C=C(CC(=O)NS(=O)(=O)c3ccccc3C)c3cc(F)ccc32)cc1	36%	60
O=C(O)CC1=C/C(=C\c2cccc(-c3ccc4c(c3)OCO4)n2)c2ccc(F)cc21	43%	59
CCOC(=O)C(C)(C)C1=C/C(=C\c2cc(-c3ccc(C)cc3)on2)c2ccc(F)cc21	0%	37
CSc1ccc(/C=C2\C=C(CC(=O)NS(=O)(=O)c3ccc(C(C)=O)cc3)c3cc(F)ccc32)cc1	26%	3.5
CSc1ccc(/C=C2\C=C(CC(=O)NS(=O)(=O)c3ccc(OC(F)(F)F)cc3)c3cc(F)ccc32)cc1	32%	47
CCOC(=O)C(C)(C)C1=C/C(=C\c2cccc(-c3ccc(F)cc3)n2)c2ccc(F)cc21	21%	24
C[S+]([O-])c1ccc(/C=C2\C=C(CC(=O)O)c3cc(F)ccc32)cc1 (configuration not stated)	8.5%	27
CCOC(=O)C(C)(C)C1=C/C(=C\c2cnc(-c3ccccc3)nc2C)c2ccc(F)cc21	9%	25
O=C(O)CC1=C/C(=C\c2ccc(-c3ccccc3)nc2)c2ccc(F)cc21	5%	55
CCOC(=O)C(C)(C)C1=C/C(=C\c2cccc(-c3ccccc3)c2)c2ccc(F)cc21	4%	24
COC(=O)CC1=C/C(=C\c2ccc(SC)cc2)c2ccc(F)cc21	9%	39
COc1ccc2c(c1)C(CC(=O)O)=C/C2=C\c1ccc(-c2ccccc2)cc1	2%	38
O=C(O)CC1=C/C(=C\c2ccc(C(F)(F)F)cc2)c2ccc(F)cc21	60%	81
CCOC(=O)C(C)(C)C1=C/C(=C\c2ccc(-c3ccc(F)cc3)cc2)c2ccc(F)cc21	0%	10
O=C(O)CC1=C/C(=C\c2cccc3ccccc23)c2ccc(F)cc21	7%	53
CSc1ccc(/C=C2\C=C(CC(=O)NS(=O)(=O)c3ccc(C(F)(F)F)cc3)c3cc(F)ccc32)cc1	19%	48
O=C(O)CC1=C/C(=C\c2ccc(C(=O)O)cc2)c2ccc(F)cc21	0%	43
CSc1ccc(/C=C2\C=C(CC(=O)NS(=O)(=O)c3ccc4ccccc4c3)c3cc(F)ccc32)cc1	26%	74

SMILES	inhibition [1]	inhibition [2] [%]
O=C(O)CC1=C/C(=C\c2ccc3ccccc3c2)c2ccc(F)cc21	34%	75
O=C(O)CC1=C/C(=C\c2cccc(-c3cccs3)n2)c2ccc(F)cc21	28%	15
CSc1ccc(-c2ccc(/C=C3\C=C(CC(=O)O)c4cc(F)ccc43)cc2)cc1	18%	68
O=C(O)CC1=C/C(=C\c2ccc3c(c2)Cc2ccccc2-3)c2ccc(F)cc21	26%	70
CSc1ccc(/C=C2\C=C(C(C)(C)C(=O)O)c3cc(F)ccc32)cc1	16%	17
CSc1ccc(/C=C2\C=C(CC(N)=O)c3cc(F)ccc32)cc1	5%	21
COc1ccc(/C=C2\C=C(CC(=O)O)c3cc(F)ccc32)cc1	22%	62
O=C(O)CC1=C/C(=C\c2ccc(S(=O)(=O)C(F)(F)F)cc2)c2ccc(F)cc21	16%	34
CCOC(=O)C(C)C1=C/C(=C\c2ccc(-c3ccccc3)cc2)c2ccc(F)cc21 (configuration not stated)	0%	30
O=C(O)CC1=C/C(=C\c2ccccc2)c2ccc(F)cc21	34%	74
CC(C(=O)O)C1=C/C(=C\c2ccc(-c3ccccc3)cc2)c2ccc(F)cc21 (configuration not stated)	inactive	30
CCOC(=O)CC1=C/C(=C\c2ccc(C(=O)OCC)cc2)c2ccc(F)cc21	0%	39
O=C(O)CC1=C/C(=C\c2ccc([S+]([O-])C(F)(F)F)cc2)c2ccc(F)cc21 (configuration not stated)	15%	51
O=C(O)CC1=C/C(=C\c2ccc(Br)cc2)c2ccc(F)cc21	34%	73
CSc1ccc(/C=C2\C=C(CC(=O)NS(C)(=O)=O)c3cc(F)ccc32)cc1	7%	21
CCOC(=O)C(C)(C)C1=C/C(=C\c2ccc(SC)cc2)c2ccc(F)cc21	0%	43
O=C(O)CC1=C/C(=C\c2ccc3cccnc3n2)c2ccc(F)cc21	42%	14
CCOC(=O)C(C)(C)C1=C/C(=C\c2cn(C)c3ccccc23)c2ccc(F)cc21	22%	47
CCOC(=O)C(C)(C)C1=C/C(=C\c2ccc(-c3ccccc3)c(F)c2)c2ccc(F)cc21	15%	40
